{"data": "Results collected from several papers", "target": "Casein kinase I isoform gamma-1 (CSNK1G1, Homo sapiens, UniProt Q9HCP0)", "note": "Lines come from different studies, so protocols differ."}
{"Compound": "C[C@H]1CCN(c2nccc(-c3cnn4ncccc34)n2)C1", "effect on": "binding", "tested at": "1 µM", "remaining binding": "85%"}
{"Compound": "CO[C@@H](C)c1c(Nc2ccc([C@H](N(C)C(=O)C3CCS(=O)(=O)CC3)C(F)(F)F)cc2)cnc2cc(Cl)nn12", "effect on": "cell-free assay", "method": "competition with immobilised ligand", "tested at": "1 µM", "remaining binding": "100%"}
{"Compound": "CC1CCCN1c1nccc(-c2cnn3ncccc23)n1 (stereo not drawn)", "effect on": "binding", "tested at": "1 µM", "remaining binding": "100%"}
{"Compound": "Nc1ncc2c(n1)-c1c([nH]c3ccc(C#CC4CC4)cc13)CCCC2", "effect on": "binding", "method": "competition with immobilised ligand", "tested at": "1 µM", "remaining binding": "79%"}
{"Compound": "COc1cnc(Nc2cccc(S(N)(=O)=O)c2)nc1N1CCN(c2ccccc2)C(=O)C1", "effect on": "binding", "method": "competition with immobilised ligand", "tested at": "1 µM", "remaining binding": "100%"}
{"Compound": "O=C(NCC1CCOCC1)c1n[nH]cc1NC(=O)c1c(F)cccc1F", "effect on": "binding", "method": "competition with immobilised ligand", "tested at": "1 µM", "remaining binding": "78%"}
{"Compound": "CN(C)c1nccc(-c2cnn3ncccc23)n1", "effect on": "binding", "tested at": "1 µM", "remaining binding": "100%"}
{"Compound": "C[C@@H]1CN(c2cc(-c3nn(C)c4ccc(OC5(C)CC5)cc34)ncn2)C[C@H](C)O1", "effect on": "cell-free assay", "method": "competition with immobilised ligand", "tested at": "1 µM", "remaining binding": "89%"}
{"Compound": "N[C@H]1CCN(c2nccc(-c3cnn4ncccc34)n2)C1", "effect on": "binding", "tested at": "1 µM", "remaining binding": "82%"}
{"Compound": "Cn1nc(C(=O)NCc2ccc(C(=O)O)cc2)cc1-c1ccc2[nH]ccc2c1", "effect on": "cell-free assay", "method": "competition with immobilised ligand", "tested at": "0.1 µM", "remaining binding": "91%"}
{"Compound": "O=C(NCCCN1CCOCC1)c1ccc(Nc2nccc(-c3cc4ccccc4s3)n2)cc1", "effect on": "binding", "method": "competition with immobilised ligand", "tested at": "1 µM", "remaining binding": "81%"}
{"Compound": "Cc1cnn2ncc(-c3ccnc(N(C)C)n3)c2c1", "effect on": "binding", "tested at": "1 µM", "remaining binding": "73%"}
{"Compound": "CCC(=O)N[C@H]1CC[C@@H](C(=O)N(C)c2ccc(-c3nc4ccccc4o3)cc2)C1", "effect on": "cell-free assay", "method": "competition with immobilised ligand", "tested at": "1 µM", "remaining binding": "90%"}
{"Compound": "O=C(c1ccc(Nc2ncc(Cl)c(-c3ccc(Cl)s3)n2)cc1)N1CCC(N2CCCC2)CC1", "effect on": "binding", "method": "competition with immobilised ligand", "tested at": "1 µM", "remaining binding": "80%"}
{"Compound": "COc1cccc(CNC(=O)c2nc3scc(COCc4ccc(C(=O)O)cc4)c3c(=O)[nH]2)c1", "effect on": "cell-free assay", "method": "competition with immobilised ligand", "tested at": "1 µM", "remaining binding": "100%"}
{"Compound": "CCN1CCN(Cc2ccc(C(=O)Nc3ccc(C)c(Oc4ccc5c(c4)CC(=O)N5)c3)cc2C(F)(F)F)CC1", "effect on": "binding", "method": "competition with immobilised ligand", "tested at": "1 µM", "remaining binding": "100%"}
{"Compound": "CN(C)c1ncc(F)c(-c2cnn3ncccc23)n1", "effect on": "binding", "tested at": "1 µM", "remaining binding": "74%"}
{"Compound": "O=C(c1ccc(Nc2nccc(-c3cc4ccccc4s3)n2)cc1)N1CCC(N2CCCC2)CC1", "effect on": "binding", "method": "competition with immobilised ligand", "tested at": "1 µM", "remaining binding": "88%"}
